Tests used:
[1] = target: T1, ABHD12 (Homo sapiens, UniProt Q8N2K0); experiment: In situ treatment of THP-1 cells, competitive gel-based ABPP with JJH350 probe; format: cell-based; conditions: 1 μM, 4 h in situ
T1 sequence (Q8N2K0 1-398): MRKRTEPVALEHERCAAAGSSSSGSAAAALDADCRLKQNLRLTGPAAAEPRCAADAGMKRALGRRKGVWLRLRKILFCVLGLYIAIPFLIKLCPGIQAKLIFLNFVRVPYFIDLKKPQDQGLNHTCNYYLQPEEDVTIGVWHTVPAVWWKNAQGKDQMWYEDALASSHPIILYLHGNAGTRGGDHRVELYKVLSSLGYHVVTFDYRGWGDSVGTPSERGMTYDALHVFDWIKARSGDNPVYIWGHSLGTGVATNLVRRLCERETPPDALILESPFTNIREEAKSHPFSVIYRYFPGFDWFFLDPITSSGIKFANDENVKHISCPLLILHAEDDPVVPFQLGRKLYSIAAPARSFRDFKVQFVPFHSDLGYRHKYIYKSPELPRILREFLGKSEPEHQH
Summary of the method: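 Whole THP-1 cells exposed to test compound or DMSO for 4 h at 37 °C, 5% CO₂, then washed twice with ice-cold DPBS. Proteome (1 mg/mL) labelled with JJH350 (2 μM final, 45 min, 37 °C), clicked by CuAAC and resolved on gel. ABHD12 band intensity is expressed relative to the control-treated sample, set to 100%.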

[2] = tested on: mice; experiment: Two-week daily dosing, overt signs of toxicity; format: in vivo, mouse; conditions: adult mice, 30 mg/kg daily, p.o., two weeks
[3] = target: T1, ABHD12; experiment: ABPP-SILAC; format: cell-based; conditions: 1 μM, 4 h, THP-1 cells
Summary of the method: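 Heavy- or light-labelled THP-1 cells (30 million) differentiated with PMA (150 ng/mL final) for 24 h, washed, then kept a further 24 h in fresh SILAC medium. Light cells treated with test compound and heavy cells with DMSO, 4 h at 37 °C. Sonicated whole-cell proteomes (2 mg/mL) labelled separately with FP-biotin 1 μM, 30 min, room temperature, then combined for quantitative MS.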

[4] = target: T2, ABHD12 (Mus musculus, UniProt Q99LR1); experiment: Competitive gel-based ABPP with JJH350 probe in mouse brain membrane proteome; format: biochemical; conditions: for activity against ABHD12 (in words): gel-based competitive ABPP, mouse brain membrane proteome
T2 sequence (Q99LR1 1-398): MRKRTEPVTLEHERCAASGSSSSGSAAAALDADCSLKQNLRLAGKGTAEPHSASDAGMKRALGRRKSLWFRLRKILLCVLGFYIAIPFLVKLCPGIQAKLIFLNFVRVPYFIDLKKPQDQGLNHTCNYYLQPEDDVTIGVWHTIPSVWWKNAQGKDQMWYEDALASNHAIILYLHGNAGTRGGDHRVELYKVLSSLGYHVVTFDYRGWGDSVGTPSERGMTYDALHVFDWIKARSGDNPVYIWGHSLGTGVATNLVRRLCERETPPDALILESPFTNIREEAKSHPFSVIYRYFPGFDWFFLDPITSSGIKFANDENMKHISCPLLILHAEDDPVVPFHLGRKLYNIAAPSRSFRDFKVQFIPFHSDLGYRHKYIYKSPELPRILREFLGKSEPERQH

[5] = tested on: serine hydrolases in THP-1 cells; experiment: ABPP-SILAC; format: cell-based, human; conditions: 1 μM, 4 h, THP-1 cells
[6] = target: T2, ABHD12; experiment: Ex vivo gel-based competitive ABPP; format: in vivo; conditions: mice, 60 mg/kg, 4 h
[7] = tested on: LCMV clone 13; conditions: mouse, in vivo, ip, 30 mg/kg
[8] = Measurement of drug concentration in brain and blood of mice; format: in vivo, mouse; conditions: 4 h, at 60 mg/kg (i.p.) approximated exposures observed with DO264
Summary of the method: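 Tissues harvested 4 h after dosing. Brain homogenised in 4 volumes of water per weight; cardiac-puncture blood quenched 1:4 in acetonitrile. Samples diluted 1000–2000-fold in 50% ACN and spiked into blank C57BL/6J brain homogenate or blood, alongside serially diluted calibration standards. After vortexing and centrifugation (4 °C, 15 min), supernatant diluted 5-fold in water and quantified by LC/MS/MS.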

[9] = tested on: THP-1 cells; experiment: Targeted LC-MS of; format: cell-based, human; conditions: DO264 0.001-1 μM, (S)-DO271 1 μM, 4 h
Summary of the method: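 THP-1 cells (6 million in 10 mL) incubated with test compound or DMSO for 4 h at 37 °C, 5% CO₂. Cells washed twice with ice-cold DPBS and stored at −80 °C, then analysed by targeted LC-MS metabolomics for lyso-PS and PS species.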

[10] = target: T2, ABHD12; experiment: Lyso-PS hydrolysis assay with membrane lysates of ABHD12-transfected cells; format: biochemical
Summary of the method: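 Membrane lysate of ABHD12-transfected cells in DPBS incubated with 17:1 lyso-PS (100 μM final) for 20 min at 37 °C. Quenched in 2:1 CHCl₃/MeOH with 15:0 FFA internal standard. Activity is the LC-MS 17:1 FFA/15:0 FFA peak-area ratio minus mock-transfected membrane activity. IC50 fitted as log(inhibitor) vs normalized response.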

[11] = target: T2, ABHD12; experiment: Competitive ABPP with FP-Rh probe, lysates of ABHD12-transfected cells; format: biochemical; conditions: hit compound tested at 10 μM
Summary of the method: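 Mouse ABHD12 expressed in HEK293F cells by PEI transfection (48 h, 37 °C, 5% CO₂). Membranes prepared by hypotonic lysis, sonication, 100,000 × g pelleting and a high-salt wash, then resuspended in DPBS. Lysate (1 mg/mL) pre-exposed to hit compound, then labelled with FP-Rh (1 μM final, 45 min, 37 °C). Gel band intensity is read relative to control (100%).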

[12] = target: T2, ABHD12; experiment: Covalent labelling of mouse brain ABHD12 visualized by CuAAC with Rh-N3; format: biochemical; conditions: 45 min, 37 °C

FC(F)(F)Oc1ccc(Oc2ccnc(N3CCC[C@H](NC(=S)Nc4cccnc4)C3)c2Cl)c(Cl)c1 [(S)-DO271, (S)-N-3-pyridyl-N’-(1-[3-chloro-4-{2-chloro-4-(trifluoromethoxy)phenoxy}pyridine-2-yl]piperidin-3-yl)thiourea]
ABHD12 activity in THP-1 cells by competitive gel-based ABPP (in words) [1]: unaffected
overt signs of toxicity, such as weight loss or behavioral distress [2]: neither compound produced overt signs of toxicity
effect on ABHD12 activity (in words) [3]: did not affect
activity against ABHD12 (in words) [4]: inactive
effect on activity of other serine hydrolases [5]: did not affect
brain ABHD12 activity, ex vivo analysis with JJH350 probe [6]: did not block
fraction of treated ABHD12(−/−) mice that died prior to sacrifice at day 10 [7]: 30-40%
exposure compared with DO264 (in words) [8]: lower exposure
lyso-PS content of THP-1 cells [9]: did not alter

Cc1cnc(N2CCN(NC(=S)Nc3cccnc3)CC2)c(Cl)c1 [DO127, N-3-pyridyl-N’-[1-{3-chloro-5-(methyl)pyridin-2-yl}piperazine-4-yl]thiourea]
activity against ABHD12 (in words) [4]: no activity

FC(F)(F)c1cnc(N2CCC(NC(=S)Nc3cccnc3)CC2)c(Cl)c1 [DO130, N-3-pyridyl-N’-[1-{3-chloro-5-(trifluoromethyl)pyridin-2-yl}piperidin-4-yl]thiourea]
IC50 [10]: 1300 nM
activity in LC/MS-based lyso-PS hydrolysis secondary assay ([10]; hit compound tested at 10 μM): showed activity
activity in competitive ABPP secondary assay (FP-Rh probe) [11]: showed activity

C#Cc1ccc(Oc2ccnc(N3CCC(NC(=S)Nc4cccnc4)CC3)c2Cl)c(Cl)c1 [DO274, N-3-pyridyl-N’-(1-[3-chloro-4-{2-chloro-4-(ethynyl)phenoxy}pyridine-2-yl]piperidin-4-yl)thiourea]
covalent modification of ABHD12 [12]: did not show evidence of covalent modification
ABHD12 inhibitory activity (in words) [10]: potent ABHD12 inhibitory activity

CN(C(=S)Nc1cccnc1)C1CCN(c2nccc(Oc3ccc(OC(F)(F)F)cc3Cl)c2Cl)CC1 [DO276, N-3-pyridyl-N’-methyl-N’-(1-[3-chloro-4-{2-chloro-4-(trifluoromethoxy)phenoxy}pyridine-2-yl]piperidin-4-yl)thiourea]
IC50 [4]: 1100 nM

O=C(Nc1cccnc1)NC1CCN(c2nccc(Oc3ccc(OC(F)(F)F)cc3Cl)c2Cl)CC1 [DO277, N-3-pyridyl-N’-(1-[3-chloro-4-{2-chloro-4-(trifluoromethoxy)phenoxy}pyridine-2-yl]piperidin-4-yl)urea]
IC50 [4]: 170 nM
